Measured values reported in ChEMBL document CHEMBL1909581, “Growth inhibition of human lung cancer cells via down-regulation of epidermal growth factor receptor signaling by yuanhuadine, a daphnane diterpene from Daphne genkwa” (J Nat Prod, 2011).

What was measured:
Assay type in all cases: functional, cell-based
A549 = test: Antiproliferative activity against human A549 cells after 3 days by SRB assay; details: A549, 72 h
Procedure, shortened: (§1)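 Cells seeded at 5 × 10^4 cells/mL and exposed to a range of concentrations for 3 days. Fixed with 10% TCA, then SRB stain read. Growth expressed as % of solvent-treated control. IC50 obtained by nonlinear regression of percent survival versus concentration.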

NCI-H292 = test: Antiproliferative activity against human NCI-H292 cells after 3 days by SRB assay; details: NCI-H292, 72 h
SK-MES-1 = test: Antiproliferative activity against human SK-MES cells after 3 days by SRB assay; details: SK-MES-1, 72 h; procedure, shortened: as §1
NCI-H1993 = test: Antiproliferative activity against human NCI-H1993 cells after 3 days by SRB assay; details: NCI-H1993, 72 h
[1] = Antiproliferative activity against human H1299 cells after 3 days by SRB assay; details: NCI-H1299, 72 h; procedure, shortened: as §1
NCI-H358 = test: Antiproliferative activity against human NCI-H358 cells after 3 days by SRB assay; details: NCI-H358, 72 h; procedure, shortened: as §1

## Cc1c2ccncc2c(C)c2c1[nH]c1ccccc12 [ELLIPTECINE]
A549
  IC50: 1100 nM
NCI-H292
  IC50: 1000 nM
SK-MES-1
  IC50: 200 nM
NCI-H1993
  IC50: 200 nM
[1]
  IC50: 600 nM
NCI-H358
  IC50: 800 nM
